Measured values from ChEMBL document CHEMBL1932943, “Montmorillonite K-10 mediated green synthesis of cyano pyridines: Their evaluation as potential inhibitors of PDE4” (Eur J Med Chem, 2012).

biological target: 3',5'-cyclic-AMP phosphodiesterase 4B (Homo sapiens) (UniProt Q07343); test: Inhibition of recombinant His-tagged PDE4B using cAMP as substrate at 30 uM preincubated for 15 mins before substrate addition measured after 1 hr by luminescence assay
In short: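 PDE4B cDNA expressed as His-tagged protein in baculovirus-infected Sf9 cells, Ni-NTA purified. 10 ng enzyme preincubated 15 min with compound or DMSO vehicle, then 1 h with 5 µM cAMP, using a PDElight HTS cAMP phosphodiesterase kit. Reaction stopped, detection reagent added for 10 min in the dark, luminescence read. % inhibition = (RLU vehicle − RLU inhibitor)/RLU vehicle × 100.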

3',5'-cyclic-AMP phosphodiesterase 4B (Homo sapiens), sequence (Q07343 whole entry): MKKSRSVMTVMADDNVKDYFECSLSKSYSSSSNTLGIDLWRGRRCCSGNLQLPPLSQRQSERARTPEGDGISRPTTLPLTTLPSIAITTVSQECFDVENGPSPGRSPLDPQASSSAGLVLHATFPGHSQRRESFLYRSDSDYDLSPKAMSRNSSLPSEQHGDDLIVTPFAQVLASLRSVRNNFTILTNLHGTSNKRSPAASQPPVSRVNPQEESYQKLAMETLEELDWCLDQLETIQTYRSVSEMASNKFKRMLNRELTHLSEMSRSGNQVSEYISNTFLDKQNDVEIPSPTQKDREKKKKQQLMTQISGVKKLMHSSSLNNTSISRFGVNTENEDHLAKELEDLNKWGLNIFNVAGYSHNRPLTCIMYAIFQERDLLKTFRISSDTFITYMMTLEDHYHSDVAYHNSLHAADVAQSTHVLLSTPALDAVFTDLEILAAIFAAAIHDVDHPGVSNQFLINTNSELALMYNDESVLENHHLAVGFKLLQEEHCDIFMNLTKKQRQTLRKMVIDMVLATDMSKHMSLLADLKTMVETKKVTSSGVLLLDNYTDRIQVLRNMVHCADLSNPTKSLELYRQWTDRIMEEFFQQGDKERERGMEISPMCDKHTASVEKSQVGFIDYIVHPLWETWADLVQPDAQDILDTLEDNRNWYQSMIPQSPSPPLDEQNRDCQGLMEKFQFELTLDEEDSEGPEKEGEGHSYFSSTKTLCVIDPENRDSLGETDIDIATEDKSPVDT

Row | Structure (SMILES) | inhibition
1 | COC(=O)c1c(C)nc(OC)c(C#N)c1-c1c(F)cc(Br)cc1F | 22.4%
2 | CCOC(=O)c1c(C)nc(OCC)c(C#N)c1-c1ccc(OC)cc1 | 65.9%
3 | COC(=O)c1c(C)nc(OC)c(C#N)c1-c1ccc(Br)cc1 | 44.8%
4 | COC(=O)c1c(C)nc(OC)c(C#N)c1-c1ccc(F)cc1F | 21.5%
5 | COC(=O)c1c(C)nc(OC)c(C#N)c1-c1ccc(F)cc1 | 43.2%
6 | COC(=O)c1c(C)nc(OC)c(C#N)c1-c1ccc(C(F)(F)F)cc1 | 23.5%
7 | CCOC(=O)c1c(C)nc(OCC)c(C#N)c1-c1ccc(F)cc1F | 20.4%
8 | CCOC(=O)c1c(C)nc(OCC)c(C#N)c1-c1ccc(F)cc1 | 42.3%
9 | COC(=O)c1c(C)nc(OC)c(C#N)c1-c1ccccc1 | 38.4%
10 | CCOC(=O)c1c(C)nc(OCC)c(C#N)c1-c1ccc(Br)cc1 | 43.7%
11 | COC(=O)c1c(C)nc(OC)c(C#N)c1-c1ccc(OC)cc1 | 64.1%
